According to ChEMBL document CHEMBL1150875, “Petrosaspongiolides M-R: new potent and selective phospholipase A2 inhibitors from the New Caledonian marine sponge Petrosaspongia nigra” (J Nat Prod, 1998):
pIC50: −log10 of the molar value.

What was measured:
[1] = target: T1, Phospholipase A2 (Apis mellifera) (UniProt P00630); assay: Inhibition of bee venom secretory PLA2 at 10 uM; design: scale not given: the % may be the effect or the level left
T1 sequence (whole entry): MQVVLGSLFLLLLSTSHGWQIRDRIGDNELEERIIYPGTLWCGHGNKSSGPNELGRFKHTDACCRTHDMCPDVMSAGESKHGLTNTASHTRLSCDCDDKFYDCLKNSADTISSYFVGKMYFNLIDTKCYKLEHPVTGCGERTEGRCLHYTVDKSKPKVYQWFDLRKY
Method in brief: (§1)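 Secreted PLA2 from Naja naja venom or bee venom exposed to 10 µM compound. Result reported as percent inhibition, mean ± S.E.M. of n = 6.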

[2] = target: Acidic phospholipase A2 2 (Naja naja) (UniProt P15445); assay: Inhibition of Naja Naja venom secretory PLA2 at 10 uM; design: scale not given: the % may be the effect or the level left; method in brief: as §1
Acidic phospholipase A2 2 (Naja naja), sequence (P15445 whole entry): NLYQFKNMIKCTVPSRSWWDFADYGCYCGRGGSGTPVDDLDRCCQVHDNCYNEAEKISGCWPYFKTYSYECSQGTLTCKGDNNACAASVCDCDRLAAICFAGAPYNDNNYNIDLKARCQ

Sus scrofa = organism: Sus scrofa; assay: Inhibition of pig pancreatic secretory PLA2 at 10 uM; design: scale not given: the % may be the effect or the level left
Method in brief: (§2)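 Percent inhibition of the enzyme's activity with test compound at 10 µM. Reported as mean ± S.E.M., n = 6, with significance marked at p < 0.05 and p < 0.01.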

[3] = target: Phospholipase A2 (Homo sapiens) (UniProt P04054); assay: Inhibition of human synovial secretory PLA2 at 10 uM; design: scale not given: the % may be the effect or the level left; method in brief: as §2
Phospholipase A2 (Homo sapiens), sequence (P04054 23-148 limits assumed): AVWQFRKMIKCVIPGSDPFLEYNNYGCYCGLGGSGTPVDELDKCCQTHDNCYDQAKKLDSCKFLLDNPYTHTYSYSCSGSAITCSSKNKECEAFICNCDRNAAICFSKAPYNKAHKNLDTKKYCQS

Phospholipase A2 = target: T2, Phospholipase A2 (Apis mellifera, UniProt P00630); assay: Inhibition of bee venom secretory PLA2
T2 sequence (P00630 whole entry): T1 sequence (whole entry)

| SMILES | Activity [1] | Activity [2] | Activity (Sus scrofa) | Activity [3] | pIC50 (Phospholipase A2) |
| --- | --- | --- | --- | --- | --- |
| CC1(C)CCC[C@]2(C)[C@H]3CC[C@H](C(=O)O)[C@@H](/C=C/C4=CC(=O)OC4O)[C@]3(C)CC[C@@H]12 (stereo partly specified) | 18.8% | 1% | 0.8% | 7.1% |  |
| CC(=O)OC1OC(=O)C=C1[C@H]1C[C@@H]2[C@H](CCC3[C@@]4(C)CCCC(C)(C)C4CC[C@]32C)[C@@H](OC(C)=O)O1 (stereo partly specified) | 10.6% | 6.9% | 0% | 32.1% |  |
| CC(=O)O[C@H]1O[C@@H](C2=CC(=O)OC2O)C[C@@H]2[C@@H]1CCC1[C@@]3(C)CCCC(C)(C)C3CC[C@]12C (stereo partly specified) | 34.8% | 5.6% | 0% | 59% |  |
| CC(=O)O[C@@H]1O[C@@H](C2=CC(=O)OC2O)C[C@@H]2[C@@H]1CC[C@H]1[C@@]2(C)CC[C@H]2C(C)(C)CCC[C@]12C (stereo partly specified) [PETROSASPONGIOLIDE M] | 71% | 11.5% | 12.3% | 68.6% | 6.22 |
| CC1=C(CC/C(C)=C/CCC2=CC[C@H](C3=CC(=O)O[C@H]3O)O[C@H]2O)C(C)(C)CCC1 [MANOALIDE] |  |  |  |  | 5.12 |
| CC(=O)OC[C@@]1(C)CCC[C@]2(C)[C@H]3CC[C@@H]4[C@H](OC(C)=O)O[C@@H](C5=CC(=O)OC5O)C[C@H]4[C@]3(C)CC[C@@H]12 (stereo partly specified) | 43.9% | 6.8% | 11.6% | 44% |  |
| CC(=O)OC[C@@]1(C)CCC[C@]2(C)[C@H]3CC[C@@H]4[C@H](O)O[C@@H](C5=CC(=O)OC5O)C[C@H]4[C@]3(C)CC[C@@H]12 (stereo partly specified) | 12.5% | 4.2% | 0% | 30.1% |  |
